Test results from ChEMBL document CHEMBL1152253, “Inhibition of the CRM1-mediated nucleocytoplasmic transport by N-azolylacrylates: structure-activity relationship and mechanism of action” (Bioorg Med Chem, 2008).
Converted amounts (≈) assume the structure as drawn. The source made the active and inactive calls. The rule behind the calls is not given here.

Key:
[1] = biological target: Exportin-1 (Homo sapiens) (UniProt O14980); assay: Inhibition of CRM1-mediated nucleocytoplasmic transport of RevM5 mutant in HEK293 cells assessed as RevM5-GFP nuclear localization at 0.4 ug/ml after 2 hrs by fluorescence microscopy; format: cell-based
Chain of Exportin-1 (Homo sapiens) (O14980 whole entry): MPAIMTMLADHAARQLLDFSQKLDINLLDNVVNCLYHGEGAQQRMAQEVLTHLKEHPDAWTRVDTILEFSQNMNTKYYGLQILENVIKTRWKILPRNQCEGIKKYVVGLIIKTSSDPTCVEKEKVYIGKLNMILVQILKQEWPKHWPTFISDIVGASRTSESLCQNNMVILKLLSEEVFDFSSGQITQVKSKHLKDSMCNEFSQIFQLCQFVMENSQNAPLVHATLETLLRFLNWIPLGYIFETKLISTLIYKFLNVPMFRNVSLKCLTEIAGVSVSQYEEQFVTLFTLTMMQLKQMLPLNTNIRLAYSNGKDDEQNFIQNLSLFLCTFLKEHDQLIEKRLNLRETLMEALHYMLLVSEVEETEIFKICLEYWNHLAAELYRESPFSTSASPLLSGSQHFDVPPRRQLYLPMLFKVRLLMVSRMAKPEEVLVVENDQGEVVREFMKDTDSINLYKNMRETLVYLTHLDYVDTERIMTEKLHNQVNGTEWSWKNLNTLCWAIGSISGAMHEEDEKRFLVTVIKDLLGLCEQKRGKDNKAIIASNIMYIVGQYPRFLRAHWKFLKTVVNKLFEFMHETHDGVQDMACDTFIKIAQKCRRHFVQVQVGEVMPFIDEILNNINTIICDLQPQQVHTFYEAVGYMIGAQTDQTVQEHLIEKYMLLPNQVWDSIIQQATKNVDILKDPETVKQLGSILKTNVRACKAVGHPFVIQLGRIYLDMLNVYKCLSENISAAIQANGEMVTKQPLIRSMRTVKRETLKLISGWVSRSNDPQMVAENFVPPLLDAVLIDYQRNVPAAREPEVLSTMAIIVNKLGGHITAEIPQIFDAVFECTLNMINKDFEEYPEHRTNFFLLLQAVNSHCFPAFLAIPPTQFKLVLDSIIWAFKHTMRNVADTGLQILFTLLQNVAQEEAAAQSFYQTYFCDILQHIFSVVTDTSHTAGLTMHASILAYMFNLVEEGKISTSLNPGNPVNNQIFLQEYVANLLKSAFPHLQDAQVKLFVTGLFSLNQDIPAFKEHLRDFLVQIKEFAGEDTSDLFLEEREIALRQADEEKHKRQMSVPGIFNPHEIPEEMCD
Outline: (§1)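 HEK 293T cells in 96-well trays were transfected with pRevM5-GFP by calcium phosphate, and compound was added one day later. RevM5-GFP distribution was scored by fluorescence microscopy 2 h after addition. Mainly nuclear localization was scored positive; cytoplasmic localization was scored negative.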

HeLa [2] = assay: Inhibition of Rev-BFP/CRM1Cys528Ser-EYFP mutant interaction in human HeLa cells assessed as Rev-BFP/CRM1Cys528Ser-EYFP nuclear colocalization after 2 hrs by fluorescence microscopy; format: cell-based
Outline: (§2)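 HeLa cells were co-transfected with Rev-BFP and the EYFP-CRM1 Cys528 mutant. One day after transfection they were washed with PBS and treated with compound in complete DMEM. Co-localization was followed by live-cell confocal microscopy at 30, 120 and 180 min and 24 h.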

[3] = system: Human immunodeficiency virus 1; assay: Antiviral activity against HIV1 NL4-3 infected in HEK293T cells assessed as inhibition of virion-associated p24 antigen production after 24 hrs by ELISA; format: functional, organism-based
Outline: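 HEK 293T cells in DMEM with 10% heat-inactivated FCS were transfected with the HIV-1 molecular clone NL4-3 by calcium phosphate. Compounds were added at a range of concentrations. Virus-associated p24 antigen in the supernatant was measured by ELISA 24 h after compound addition.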

[4] = biological target: Exportin-1 (Homo sapiens) (UniProt O14980); assay: Inhibition of CRM1-mediated nucleocytoplasmic transport of HIV1 RevM5 mutant in human HeLa cells assessed as HIV1 RevM5-GFP nuclear localization at 10 ug/ml after 2 hrs by fluorescence microscopy; format: cell-based
Outline: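 HeLa cells, grown in DMEM with 10% heat-inactivated FCS, 2 mM L-glutamine, 0.1% bicarbonate and gentamicin, were plated on glass-bottom dishes and transfected to express RevM5-GFP. RevM5-GFP is a Rev mutant that stays cytoplasmic but can still enter the nucleus. Compound was added, and after 2 h cellular RevM5-GFP distribution, nuclear versus cytoplasmic, was read by fluorescence microscopy with DIC images.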

[5] = biological target: Exportin-1 (Homo sapiens) (UniProt O14980); assay: Inhibition of CRM1-mediated nucleocytoplasmic transport of RevM5 mutant in HEK293 cells assessed as RevM5-GFP nuclear localization at 2 ug/ml after 2 hrs by fluorescence microscopy; format: cell-based; outline: as §1
[6] = biological target: Exportin-1 (Homo sapiens) (UniProt O14980); assay: Inhibition of CRM1-mediated nucleocytoplasmic transport of RevM5 mutant in HEK293 cells assessed as RevM5-GFP nuclear localization at 10 ug/ml after 2 hrs by fluorescence microscopy; format: cell-based; outline: as §1
[7] = biological target: Exportin-1 (Homo sapiens) (UniProt O14980); assay: Inhibition of CRM1-mediated nucleocytoplasmic transport of RevM5 mutant in HEK293 cells assessed as RevM5-GFP nuclear localization at 0.08 ug/ml after 2 hrs by fluorescence microscopy; format: cell-based; outline: as §1
[8] = Cytotoxicity against HIV1 3B infected human OM10.1 cells at 10 ug/mL after 48 hrs by MTT assay; format: cell-based
Outline: (§3)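 Cytotoxicity was read by MTT viability staining on the same TNF-α-stimulated (1 ng/ml), twice-washed HIV-1(IIIB) chronically infected OM10.1 cultures (120,000 cells/well). Compound was present throughout the 48 h incubation at 37 °C.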

HeLa [9] = assay: Inhibition of Rev-BFP/CRM1Cys528Ser-EYFP mutant interaction in human HeLa cells assessed as Rev-BFP/CRM1Cys528Ser-EYFP nuclear colocalization at 10 ug/mL after 2 hrs by fluorescence microscopy; format: cell-based; outline: as §2
HeLa [10] = assay: Inhibition of Rev-BFP/CRM1-EYFP interaction in human HeLa cells assessed as Rev-BFP/CRM1-EYFP nuclear colocalization at 10 ug/mL after 120 mins by fluorescence microscopy; format: cell-based
Outline: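 HeLa cells on glass-bottom dishes, about 50% confluent, were co-transfected with Rev-BFP and CRM1-EYFP. One day later cells were washed with PBS and treated with compound in complete DMEM. Nucleolar co-localization of CRM1-EYFP with Rev was examined by live confocal microscopy at 30, 120 and 180 min and 24 h.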

[11] = system: Human immunodeficiency virus 1; assay: Antiviral activity against HIV1 3B infected in human OM10.1 cells assessed as inhibition of TNF-alpha-induced viral p24 production at 5 ug/mL after 48 hrs by ELISA; format: functional; parameters: scale not given: the % may be the effect or the level left
Outline: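 OM10.1 cells chronically infected with HIV-1(IIIB), grown in RPMI 1640 with 10% FCS, were washed twice to remove cell-free virus and seeded at 120,000 cells/well with compound. Cultures were stimulated with 1 ng/ml TNF-α and incubated 48 h at 37 °C. Supernatant p24 was measured by ELISA.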

[12] = Cytotoxicity against HIV1 3B infected human OM10.1 cells at 20 ug/mL after 48 hrs by MTT assay; format: cell-based; outline: as §3

In the case of `Clc1cccc(-c2nnn[nH]2)c1`, the Activity [1] was “inactive”, the Activity (HeLa [2]) was “inactive” and the Activity ([3]; HEK-293T) was “inactive”. The Activity [4] was “inactive”, the Activity [5] was “inactive” and the Activity [6] was “inactive”. For the same compound, the Activity [7] was “inactive”.
In the case of `CCOC(=O)/C=C\n1nnc(-c2cccc(Cl)c2)n1`, the Activity [8] was “Toxic”, the Activity (HeLa [9]) was “inactive” and the Activity (HeLa [10]) was “Active”. The EC50 ([3]; Human immunodeficiency virus 1, NL4-3, HEK-293T) was 0.2 µg/mL (≈ 0.718 µM), the Activity [11] was 94% and the Activity [4] was “Active”. The Activity [12] was “Toxic”, the Activity [5] was “Active” and the Activity [6] was “Active”. For the same compound, the Activity [7] was “inactive”.
